≈ marks a conversion by molar mass, not a printed value.
Legend:
[1] = Cytotoxicity against human MCF7 cells by MTT assay; assay type: functional, cell-based
Procedure, shortened: (§1)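 Microculture tetrazolium (MTT) assay on a panel of human carcinoma cell lines: colon HCT-116, hepatocellular HepG2, gastric BGC-823, NSCLC NCI-H1650, ovarian A2780, melanoma A375, lung adenocarcinoma A549, breast MCF-7 and pancreatic Capan2. IC50 values are reported in μM.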

[2] = test system: Xanthomonas euvesicatoria; experiment: Antibacterial activity against Xanthomonas vesicatoria ATCC 11633 by broth dilution colorimetric assay; assay type: functional
Procedure, shortened: (§2)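 Modified broth dilution colorimetric assay in 96-well plates, run against a plant- and human-pathogen panel. Both MIC and median inhibitory concentration (IC50) were determined. Streptomycin sulfate served as the positive control.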

Pyricularia oryzae = experiment: Antifungal activity against Magnaporthe oryzae assessed as inhibition of spore germination after 8 hrs by microscopic analysis; assay type: functional
Procedure, shortened: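 Spores taken from 7-day-old M. oryzae cultures (2 × 10^6 spores per mL). Compound in 10% aqueous ethanol was mixed 1:1 with the spore suspension on a concave slide and kept in a dark moist chamber at 25 °C for 8 h. Germination was counted by microscope. Inhibition % = [(Gc − Gt)/Gc] × 100 against 10% ethanol control, with triplicates. IC50 was obtained by linear regression; carbendazim served as positive control.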

[3] = Cytotoxicity against human Capan2 cells by MTT assay; assay type: functional, cell-based; details: Capan-2; procedure, shortened: as §1
[4] = test system: Staphylococcus haemolyticus; experiment: Antibacterial activity against Staphylococcus haemolyticus ATCC 29970 by broth dilution colorimetric assay; assay type: functional; procedure, shortened: as §2
[5] = Antibacterial activity against Ralstonia solanacearum ATCC 11696 by broth dilution colorimetric assay; assay type: functional, Ralstonia solanacearum K60-1
Procedure, shortened: (§3)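 Modified broth dilution colorimetric assay in 96-well plates, reporting both minimum inhibitory concentration (MIC) and median inhibitory concentration (IC50). Streptomycin sulfate served as positive control.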

Bacillus subtilis [6] = experiment: Antibacterial activity against Bacillus subtilis ATCC 11562 by broth dilution colorimetric assay; assay type: functional; procedure, shortened: as §2
[7] = test system: Pseudomonas amygdali pv. lachrymans; experiment: Antibacterial activity against Pseudomonas lachrymans ATCC 11921 by broth dilution colorimetric assay; assay type: functional; procedure, shortened: as §2
[8] = Cytotoxicity against human HCT116 cells by MTT assay; assay type: functional, cell-based; details: HCT-116; procedure, shortened: as §1
[9] = Cytotoxicity against human A375 cells by MTT assay; assay type: functional, cell-based; details: A-375; procedure, shortened: as §1
[10] = test system: Agrobacterium tumefaciens; experiment: Antibacterial activity against Agrobacterium tumefaciens ATCC 11158 by broth dilution colorimetric assay; assay type: functional; procedure, shortened: as §2
[11] = Cytotoxicity against human A549 cells by MTT assay; assay type: functional, cell-based; procedure, shortened: as §1
[12] = Cytotoxicity against human NCI-H1650 cells by MTT assay; assay type: functional, cell-based; procedure, shortened: as §1
[13] = Cytotoxicity against human A2780 cells by MTT assay; assay type: functional, cell-based; procedure, shortened: as §1
[14] = Cytotoxicity against human BGC823 cells by MTT assay; assay type: functional, cell-based; details: BGC-823; procedure, shortened: as §1
[15] = Cytotoxicity against human HepG2 cells by MTT assay; assay type: functional, cell-based; procedure, shortened: as §1
[16] = test system: Xanthomonas euvesicatoria; experiment: Antibacterial activity against Xanthomonas vesicatoria ATCC 11633 after 24 hrs by MTT based broth dilution colorimetric assay; assay type: functional; details: ATCC 11633, 24 h; procedure, shortened: as §3
[17] = test system: Agrobacterium tumefaciens; experiment: Antibacterial activity against Agrobacterium tumefaciens ATCC 11158 after 24 hrs by MTT based broth dilution colorimetric assay; assay type: functional; details: ATCC 11158, 24 h
[18] = test system: Pseudomonas amygdali pv. lachrymans; experiment: Antibacterial activity against Pseudomonas lachrymans ATCC 11921 after 24 hrs by MTT based broth dilution colorimetric assay; assay type: functional; details: ATCC 11921, 24 h; procedure, shortened: as §3
Bacillus subtilis [19] = experiment: Antibacterial activity against Bacillus subtilis ATCC 11562 after 24 hrs by MTT based broth dilution colorimetric assay; assay type: functional; details: ATCC 11562, 24 h

| Compound | IC50 [1] [µM] | MIC [2] [µg/mL] | IC50 (Pyricularia oryzae) [µg/mL] | IC50 [3] [µM] | MIC [4] [µg/mL] | MIC [5] [µg/mL] | IC50 (Bacillus subtilis [6]) [µg/mL] | MIC (Bacillus subtilis [6]) [µg/mL] | IC50 [7] [µg/mL] | MIC [7] [µg/mL] | IC50 [8] [µM] | IC50 [9] [µM] | IC50 [10] [µg/mL] | MIC [10] [µg/mL] | IC50 [11] [µM] | IC50 [2] [µg/mL] | IC50 [5] [µg/mL] | IC50 [12] [µM] | IC50 [13] [µM] | IC50 [14] [µM] | other results |
| --- | --- | --- | --- | --- | --- | --- | --- | --- | --- | --- | --- | --- | --- | --- | --- | --- | --- | --- | --- | --- | --- |
| COc1cc(O)c2c(=O)oc3c(c2c1)[C@@](C)(O)C[C@@H](OC)[C@@]31C[C@@H](O)C(=O)O1 | > 50 | > 200 | > 200 | > 50 | > 200 | > 200 | 45.5 (≈ 116 µM) | 75 (≈ 191 µM) | 44.7 (≈ 114 µM) | 100 (≈ 255 µM) | > 50 | > 50 | 56.7 (≈ 145 µM) | 100 (≈ 255 µM) | > 50 |  |  |  |  |  |  |
| COC1=C[C@](C)(O)c2c(oc(=O)c3c(O)cc(OC)cc23)C1=O | > 50 | > 200 | 82.1 (≈ 258 µM) | > 50 | > 200 | > 200 |  | > 200 |  | > 200 | > 50 | > 50 |  | > 200 | > 50 |  |  |  |  |  |  |
| COc1cc(O)c2c(=O)oc3c(c2c1)[C@@](C)(O)C[C@H](OC)[C@@]31C[C@@H](O)C(=O)O1 |  | > 200 |  |  | > 200 | > 200 |  | > 200 |  | > 200 |  |  |  | > 200 |  |  |  |  |  |  |  |
| COc1cc(O)c2c(=O)oc3c(c2c1)[C@@](C)(O)C(Cl)=C(O)C3=O | > 50 | 100 (≈ 295 µM) |  | > 50 | 25 (≈ 73.8 µM) | 50 (≈ 148 µM) | 44.6 (≈ 132 µM) | 100 (≈ 295 µM) | 4.3 (≈ 12.7 µM) | 25 (≈ 73.8 µM) | 37.3 | > 50 | 47.3 (≈ 140 µM) | 100 (≈ 295 µM) | 25.5 | 52.5 (≈ 155 µM) | 36.5 (≈ 108 µM) |  |  |  | IC50 [4]: 7 µg/mL (≈ 20.7 µM) |
| COc1cc(O)c2c(=O)oc3c(O)c(OC)c(Cl)c(C)c3c2c1 |  | 50 (≈ 148 µM) | > 200 |  | 50 (≈ 148 µM) | 50 (≈ 148 µM) | 22.4 (≈ 66.5 µM) | 50 (≈ 148 µM) | 16.4 (≈ 48.7 µM) | 50 (≈ 148 µM) | > 10 |  | 15 (≈ 44.5 µM) | 50 (≈ 148 µM) |  | 15.9 (≈ 47.2 µM) | 24.2 (≈ 71.9 µM) | > 10 | > 10 | > 10 | IC50 [4]: 26.7 µg/mL (≈ 79.3 µM); IC50 [15]: > 10 µM |
| COc1cc(O)c2c(=O)oc3cc(O)c(Cl)c(C)c3c2c1 | > 50 |  |  | > 50 |  |  |  |  |  |  | > 50 | > 50 |  |  | > 50 |  |  |  |  |  | IC50 [16]: 16.7 to 34.3 µg/mL (≈ 54.5 to 112 µM); IC50 [17]: 16.7 to 34.3 µg/mL (≈ 54.5 to 112 µM); IC50 [18]: 16.7 to 34.3 µg/mL (≈ 54.5 to 112 µM); IC50 (Bacillus subtilis [19]): 16.7 to 34.3 µg/mL (≈ 54.5 to 112 µM) |
| Cc1c(Cl)c(O)cc2oc(=O)c3c(O)cc(O)cc3c12 |  | 75 (≈ 256 µM) | 9.9 (≈ 33.8 µM) |  | > 200 | 50 (≈ 171 µM) | 18.6 (≈ 63.6 µM) | 50 (≈ 171 µM) |  | > 200 | > 10 |  | 16.3 (≈ 55.7 µM) | 50 (≈ 171 µM) |  | 22.7 (≈ 77.6 µM) | 12.4 (≈ 42.4 µM) | > 10 | > 10 | > 10 | IC50 [15]: > 10 µM |
| COC1=C(N)[C@](C)(O)c2c(oc(=O)c3c(O)cc(OC)cc23)C1=O |  | > 200 |  |  | > 200 | > 200 |  | > 200 |  | > 200 |  |  |  | > 200 |  |  |  |  |  |  |  |
| COc1cc(O)c2c(=O)oc3c(O)c(OC)cc(C)c3c2c1 |  | > 200 | > 200 |  | > 200 | > 200 |  | > 200 |  | > 200 | > 10 |  |  | > 200 |  |  |  | > 10 | > 10 | > 10 | IC50 [15]: > 10 µM |
| COc1cc(O)c2c(=O)oc3cc(O)cc(C)c3c2c1 | > 50 |  |  | > 50 |  |  |  |  |  |  | > 50 | > 50 |  |  | 70.4 |  |  |  |  |  | IC50 [16]: 16.7 to 34.3 µg/mL (≈ 61.3 to 126 µM); IC50 [17]: 16.7 to 34.3 µg/mL (≈ 61.3 to 126 µM); IC50 [18]: 16.7 to 34.3 µg/mL (≈ 61.3 to 126 µM); IC50 (Bacillus subtilis [19]): 16.7 to 34.3 µg/mL (≈ 61.3 to 126 µM) |
| Cc1cc(O)cc2oc(=O)c3c(O)cc(O)cc3c12 [ALTERNARIOL] |  | 25 (≈ 96.8 µM) | > 200 |  | 50 (≈ 194 µM) | 25 (≈ 96.8 µM) | 7 (≈ 27.1 µM) | 50 (≈ 194 µM) | 3.5 (≈ 13.6 µM) | 25 (≈ 96.8 µM) | > 10 |  | 11.4 (≈ 44.1 µM) | 50 (≈ 194 µM) |  | 4.9 (≈ 19 µM) | 5.5 (≈ 21.3 µM) | > 10 | > 10 | > 10 | IC50 [4]: 7.9 µg/mL (≈ 30.6 µM); IC50 [15]: > 10 µM |
| COC(=O)Nc1nc2ccccc2[nH]1 [CARBENDAZIM] |  |  | 6.9 (≈ 36.1 µM) |  |  |  |  |  |  |  |  |  |  |  |  |  |  |  |  |  |  |
| CC(=O)O[C@H]1C(=O)[C@@]2(C)[C@H]([C@H](OC(=O)c3ccccc3)[C@]3(O)C[C@H](OC(=O)[C@H](O)[C@@H](NC(=O)c4ccccc4)c4ccccc4)C(C)=C1C3(C)C)[C@]1(OC(C)=O)CO[C@@H]1C[C@@H]2O [PACLITAXEL] | 0.0006 |  |  | 0.017 |  |  |  |  |  |  | 0.0009 to 0.004 | 0.022 |  |  | 0.023 |  |  | 0.068 | 0.038 | 0.0033 | IC50 [15]: 0.012 µM |
| CN[C@@H]1[C@H](O[C@H]2[C@H](O[C@H]3[C@H](O)[C@@H](O)[C@H](N=C(N)N)[C@@H](O)[C@@H]3N=C(N)N)O[C@@H](C)[C@]2(O)C=O)O[C@@H](CO)[C@H](O)[C@H]1O.CN[C@@H]1[C@H](O[C@H]2[C@H](O[C@H]3[C@H](O)[C@@H](O)[C@H](N=C(N)N)[C@@H](O)[C@@H]3N=C(N)N)O[C@@H](C)[C@]2(O)C=O)O[C@@H](CO)[C@H](O)[C@H]1O.O=S(=O)(O)O.O=S(=O)(O)O.O=S(=O)(O)O [STREPTOMYCIN SULFATE] |  | 10 |  |  | 5 | 5 | 1.4 | 5 | 2.3 | 7.5 |  |  | 1.4 | 5 |  | 2.6 | 1.2 |  |  |  | IC50 [4]: 1.4 µg/mL |

Reference: ChEMBL document CHEMBL3865820, “Bioactive Dibenzo-α-pyrone Derivatives from the Endophytic Fungus Rhizopycnis vagum Nitaf22” (J Nat Prod, 2016)
